Experimental data from ChEMBL document CHEMBL3352730, “Synthesis and effects on cell viability of flavonols and 3-methyl ether derivatives on human leukemia cells” (Eur J Med Chem, 2014).
Activity calls are given as the source filed them. No cut-off for these calls is given here.

Experiments:
HL-60 [1] = test: Induction of cell cycle arrest in human HL60 cells assessed as accumulation at G2/M phase at 1 uM after 48 hrs by propidium iodide staining based flow cytometry (reference value: 17.9 +/- 0.7%); assay type: functional
HL-60 [2] = test: Induction of cell cycle arrest in human HL60 cells assessed as accumulation at G2/M phase at 3 uM after 48 hrs by propidium iodide staining based flow cytometry (reference value: 17.9 +/- 0.7%); assay type: functional
U-937 [3] = test: Induction of cell cycle arrest in human U937 cells assessed as accumulation at G2/M phase at 3 uM after 24 hrs by propidium iodide staining based flow cytometry (reference value: 22.8 +/- 1.6%); assay type: functional
HL-60 [4] = test: Induction of apoptosis in human HL60 cells assessed as pro-caspase-8 processing at 3 and 10 uM after 6 to 24 hrs by immunoblotting method; assay type: functional, cell-based
Outline: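 Kinetic and dose-response immunoblots. Cells were treated, harvested at the indicated times, and probed with antibodies that detect both procaspase-8/-9 and their cleaved fragments.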

U-937 [5] = test: Induction of cell cycle arrest in human U937 cells assessed as accumulation at G1 phase at 1 uM after 48 hrs by propidium iodide staining based flow cytometry (reference value: 51.9 +/- 0.9%); assay type: functional

In the case of `O=c1c(O)c(-c2ccc(Br)cc2)oc2ccccc12`, the Activity (HL-60 [1]) is reported as 20.8%, the Activity (HL-60 [2]) is reported as 18% and the Activity (U-937 [3]) is reported as 21.7%. For the same molecule, the Activity (HL-60 [4]) was “Active” and the Activity (U-937 [5]) was 49%.
